ChEMBL document CHEMBL3797057, “Synthesis and bioevaluation of substituted chalcones, coumaranones and other flavonoids as anti-HIV agents” (Bioorg Med Chem, 2016)
Active and inactive are the calls of the source. The calls are words filed in the database; no cut-off is given here.

What was measured:
[1] = Cytotoxicity against human TZM-bl cells assessed as inhibition of cell viability at 10 uM by CytoTox Glo assay relative to control; assay type: cell-based; details: for cytotoxicity at 10 µM: TZM-bl cells, read-out: INH; for inhibition (INH): tzm, 10 µM
In short: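 Replicate dishes of treated TZM-bl cells (50-60% confluent, compound at 10 µM in D10, triplicate) assayed with CytoTox Glo for dead and total cell numbers. Result is % difference in live-cell luminescence versus matched DMSO vehicle control.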

[2] = test system: Human immunodeficiency virus 1; assay: Antiviral activity against HIV1 infected in human TZM-bl cells assessed as inhibition of viral infection at 10 uM preincubated with cells for 5 mins followed by viral infection measured after 24 hrs by Bright Glo luciferase reporter gene assay relative to control; assay type: functional; details: for inhibition at 10 µM: Human immunodeficiency virus 1, TZM-bl
In short: (§1)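 TZM-bl cells at 50-60% confluence, in D10 medium, were pre-treated in triplicate with 10 µM compound or DMSO vehicle, for 5 min or 3 h. Virus was then added at 60 TCID50/0.1mL (MOI=0.01). After 24 h the cells were lysed for luciferase, read over 5 s/well. Result is % reduction in relative light units versus the virus+DMSO control.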

CHO = assay: Cytotoxicity against CHO cells assessed as decrease in cell proliferation after 48 hrs by MTS assay; assay type: cell-based, Cricetulus griseus
In short: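 CHO cells plated at 10,000 cells/mL, in triplicate, incubated overnight. Compound then added from DMSO stock, final DMSO <1%. After 48 h at 37°C in 5% CO2, MTS reagent was added for 4 h and absorbance read at 490 nm. IC50 taken from the plot of relative A490 versus concentration.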

[3] = Cytotoxicity against human TZM-bl cells assessed as decrease in cell viability at IC50 by CytoTox Glo assay relative to control; assay type: cell-based
[4] = test system: Human immunodeficiency virus 1; assay: Antiviral activity against HIV1 BAL infected in human TZM-bl cells assessed as inhibition of viral infection; assay type: functional, organism-based; details: for IC50: Human immunodeficiency virus 1, BAL
In short: (§2)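 TZM-bl cells seeded at 6 × 10^4 cells/ml (6000 cells/well), left overnight, then at 50-60% confluence treated in triplicate with compound in D10 or DMSO vehicle. After 5 min, HIV-1 added at 60 TCID50/0.1mL (MOI=0.01). After 24 h at 37°C/5% CO2, cells lysed for Bright Glo luciferase. Inhibition is % reduction in RLU versus virus+DMSO control, with no-virus wells as baseline.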

[5] = Cytotoxicity against human PM1 cells assessed as inhibition of cell viability at 5 uM by trypan blue dye exclusion method relative to control; assay type: cell-based; details: for cytotoxicity at 5 µM: PM1 cells, read-out: INH; for inhibition (INH): pm1, 5 µM
In short: (§3)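 PM1 cells (1.5 × 10^5/0.1 mL) kept in R20 with compound or matched DMSO vehicle over the 5-day BaL propagation assay (10 min pre-treatment, 2 h infection, wash, re-treatment). Viability monitored by trypan blue dye exclusion.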

[6] = test system: Human immunodeficiency virus 1; assay: Antiviral activity against HIV1 infected in human TZM-bl cells assessed as inhibition of viral infection at 10 uM preincubated with cells for 3 hrs followed by viral infection measured after 24 hrs by Bright Glo luciferase reporter gene assay relative to control; assay type: functional; details: Human immunodeficiency virus 1, TZM-bl; in short: as §1
[7] = test system: Human immunodeficiency virus 1; assay: Antiviral activity against HIV1 BAL infected in human PM1 cells assessed as inhibition of viral propagation at 5 uM preincubated with cells for 10 mins followed by viral infection measured after 2 hrs by p24 ELISA relative to control; assay type: functional; details: for inhibition at 5 µM: Human immunodeficiency virus 1, BAL
In short: (§4)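 PM1 cells (1.5 × 10^5/0.1 mL) in R20 (RPMI 1640, 20% FBS, 10mM HEPES) given compound or matched DMSO 10 min, then infected with HIV-1 BaL at 150 TCID50/0.1 mL (MOI=0.001) for 2 h. Cells washed, resuspended in fresh R20 with compound or vehicle. Supernatants taken day 3; culture continued to day 5, supernatant assayed for HIV p24 by ELISA.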

[8] = Cytotoxicity against human PM1 cells assessed as inhibition of cell viability at 10 uM by trypan blue dye exclusion method relative to control; assay type: cell-based; details: read-out: INH; in short: as §3
[9] = test system: Human immunodeficiency virus 1; assay: Antiviral activity against HIV1 BAL infected in human PM1 cells assessed as inhibition of viral propagation at 10 uM preincubated with cells for 10 mins followed by viral infection measured after 2 hrs by p24 ELISA relative to control; assay type: functional; details: for inhibition at 10 µM: Human immunodeficiency virus 1, BAL; in short: as §4
[10] = Cytotoxicity against human TZM-bl cells assessed as decrease in cell metabolic activity up to 10 uM by MTT reduction assay; assay type: ADME, cell-based
In short: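 Confluent TZM-bl cells exposed to compound up to 10 µM or matched vehicle; cell metabolic activity monitored by MTT reduction assay. Mean ± SEM, n=3.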

[11] = test system: Human immunodeficiency virus 1; assay: Antiviral activity against HIV1 93UG067 clinical isolate infected in human TZM-bl cells assessed as inhibition of viral infection; assay type: functional, organism-based; in short: as §2
[12] = test system: Human immunodeficiency virus 1; assay: Antiviral activity against HIV1 92UG029 clinical isolate infected in human TZM-bl cells assessed as inhibition of viral infection; assay type: functional, organism-based; in short: as §2
[13] = test system: Human immunodeficiency virus 1; assay: Antiviral activity against HIV1 93UG070 clinical isolate infected in human TZM-bl cells assessed as inhibition of viral infection; assay type: functional, organism-based; in short: as §2
[14] = Cytotoxicity against human PM1 cells assessed as cell viability at 10 uM by trypan blue dye exclusion method relative to control; assay type: cell-based; details: read-out: Activity; in short: as §3

Structure (SMILES): COc1cc(Br)cc(/C=C/C(=O)c2ccccc2O)c1OC
- cytotoxicity at 10 µM [1]: 72.3%

Structure (SMILES): COc1ccc(Br)cc1C1CC(=O)c2ccccc2O1 (centres undefined)
- inhibition (INH) [1]: Not Active

Structure (SMILES): COc1ccc(C)cc1-c1oc2ccccc2c(=O)c1O
- cytotoxicity at 10 µM [1]: 4.8%

Structure (SMILES): COc1ccccc1-c1cc(=O)c2ccccc2o1
- cytotoxicity at 10 µM [1]: 39.5%

Structure (SMILES): CCOc1ccc(Br)cc1/C=C/C(=O)c1ccccc1O
- cytotoxicity at 10 µM [1]: 51.9%

Structure (SMILES): CCOc1ccc(Cl)cc1/C=C1\Oc2cccc(OCc3ccccc3)c2C1=O
- inhibition (INH) [1]: Not Active
- inhibition at 10 µM [2]: 15.7%

Structure (SMILES): COc1ccc(C)cc1/C=C/C(=O)c1ccccc1O
- cytotoxicity at 10 µM [1]: 46.9%

Structure (SMILES): COc1ccc(Br)cc1/C=C1\Oc2cccc(OC)c2C1=O
- IC50 (CHO; Cricetulus griseus, CHO, 48 h, read-out: IC50): 17.3 µM
- cytotoxicity at 10 µM [1]: 0.2%
- inhibition at 10 µM [2]: 9.2%

Structure (SMILES): COc1ccc(Cl)cc1-c1oc2ccccc2c(=O)c1O
- cytotoxicity at 10 µM [1]: 23.5%

Structure (SMILES): COc1ccc(Br)cc1-c1cc(=O)c2c(OCc3ccccc3)cccc2o1
- cytotoxicity at 10 µM [1]: 6.5%
- Activity [3]: Non-toxic
- inhibition at 10 µM [2]: 16.4%
- IC50 [4]: 42.3 µM

Structure (SMILES): COc1ccc(I)cc1/C=C/C(=O)c1ccccc1O
- cytotoxicity at 10 µM [1]: 99.6%
- inhibition at 10 µM [2]: 99.7%

Structure (SMILES): CCOc1ccc(Br)cc1-c1oc2ccccc2c(=O)c1O
- cytotoxicity at 5 µM [5]: 16.5%
- inhibition at 10 µM [6]: 54.9%
- inhibition (INH) [1]: Not Active
- inhibition [7]: inactive
- cytotoxicity at 10 µM [8]: 23.1%
- Activity [3]: Non-toxic
- inhibition at 10 µM [9]: 1.3%
- inhibition at 10 µM [2]: 51.7%
- IC50 [4]: 10.4 µM

Structure (SMILES): COc1ccccc1/C=C/C(=O)c1c(O)cccc1OCc1ccccc1
- IC50 (CHO; cho): ND(toxic)

Structure (SMILES): COc1ccc(Br)cc1/C=C/C(=O)c1c(O)cccc1OC
- cytotoxicity at 10 µM [1]: 90.4%

Structure (SMILES): COc1cc(Br)cc(-c2oc3ccccc3c(=O)c2O)c1OC
- inhibition (INH) [1]: Not Active
- Activity [3]: Non-toxic
- inhibition at 10 µM [2]: 25.9%
- IC50 [4]: 30.9 µM

Structure (SMILES): COc1ccccc1/C=C/C(=O)c1ccccc1O
- cytotoxicity at 10 µM [1]: 16.5%
- inhibition [2]: inactive

Structure (SMILES): COc1ccccc1-c1oc2ccccc2c(=O)c1O
- inhibition (INH) [1]: Not Active
- Activity [3]: Non-toxic
- inhibition at 10 µM [2]: 21.3%
- IC50 [4]: 30.4 µM

Structure (SMILES): COc1ccc(Br)cc1-c1oc2ccccc2c(=O)c1O
- inhibition (INH) [1]: Not Active
- Activity [3]: Non-toxic
- inhibition at 10 µM [2]: 22.4%
- IC50 [4]: 43.7 µM

Structure (SMILES): COc1ccc(Br)cc1-c1cc(=O)c2ccccc2o1
- cytotoxicity at 10 µM [1]: 23.6%

Structure (SMILES): COc1ccccc1-c1cc(=O)c2c(O)cccc2o1
- cytotoxicity at 10 µM [1]: 44.5%
- Activity [3]: 42%
- inhibition at 10 µM [2]: 83.8%
- IC50 [4]: 4.4 µM

Structure (SMILES): COc1ccc(Br)cc1/C=C/C(=O)c1c(O)cccc1OCc1ccccc1
- cytotoxicity at 5 µM [5]: 0.6%
- inhibition at 10 µM [6]: 90.5%
- cytotoxicity at 10 µM [1]: 23.4%
- inhibition at 5 µM [7]: 80%
- cytotoxicity at 10 µM [8]: 61.7%
- Activity [10]: Non-toxic
- Activity [3]: Non-toxic
- inhibition [11]: Dose-dependent effect
- inhibition at 10 µM [9]: 99.9%
- inhibition at 10 µM [2]: 86.5%
- inhibition [4]: Dose-dependent effect
- IC50 [4]: 4.7 µM
- inhibition [12]: Dose-dependent effect
- inhibition [13]: Dose-dependent effect

Structure (SMILES): CCCCCCCCOc1ccc(Br)cc1/C=C/C(=O)c1c(O)cccc1OCc1ccccc1
- inhibition at 10 µM [6]: 27.9%
- inhibition at 10 µM [2]: < 10%

Structure (SMILES): COc1ccc(I)cc1-c1oc2ccccc2c(=O)c1O
- cytotoxicity at 10 µM [1]: 15.3%

Structure (SMILES): CCOc1ccc(Cl)cc1-c1oc2ccccc2c(=O)c1O
- inhibition at 10 µM [6]: 54.1%
- cytotoxicity at 10 µM [1]: 21.9%
- cytotoxicity at 10 µM [8]: 25.8%
- Activity [3]: 20%
- inhibition [9]: inactive
- IC50 [4]: 12.6 µM

Structure (SMILES): COc1cc(OC)c(/C=C/C(=O)c2ccccc2O)cc1Br
- cytotoxicity at 10 µM [1]: 1.9%
- inhibition at 10 µM [2]: 28.6%

Structure (SMILES): COc1ccc(Br)cc1/C=C/C(=O)c1ccccc1O
- cytotoxicity at 10 µM [1]: 62.6%

Structure (SMILES): CCOc1ccc(Br)cc1/C=C1\Oc2cccc(OCc3ccccc3)c2C1=O
- cytotoxicity at 10 µM [1]: 8.4%
- inhibition at 10 µM [2]: 12.6%

Structure (SMILES): COc1ccc(Br)cc1/C=C/C(=O)c1ccc2ccccc2c1O
- cytotoxicity at 10 µM [1]: 19.9%
- Activity [3]: 90%
- IC50 [4]: 20 µM

Structure (SMILES): COc1cc(OC)c(-c2oc3ccccc3c(=O)c2O)cc1Br
- inhibition (INH) [1]: Not Active
- inhibition at 10 µM [2]: 43.6%

Structure (SMILES): COc1ccc(Br)cc1-c1cc(=O)c2c(O)cccc2o1
- cytotoxicity at 10 µM [1]: 34.8%

Structure (SMILES): COc1ccc(Cl)cc1/C=C/C(=O)c1ccccc1O
- cytotoxicity at 10 µM [1]: 99.5%

Structure (SMILES): CCOc1ccc(Cl)cc1/C=C/C(=O)c1ccccc1O
- cytotoxicity at 10 µM [1]: 86.4%
- inhibition at 10 µM [2]: 86.1%

Structure (SMILES): CCOc1ccc(Br)cc1/C=C/C(=O)c1c(O)cccc1OCc1ccccc1
- inhibition (INH) [5]: Not Active
- inhibition at 10 µM [6]: 89.9%
- inhibition (INH) [1]: Not Active
- inhibition at 5 µM [7]: 72.2%
- viability at 10 µM [14]: 96.8%
- inhibition at 10 µM [9]: 92.3%
- inhibition at 10 µM [2]: 60.2%

Structure (SMILES): CCOc1ccc(Cl)cc1/C=C/C(=O)c1c(O)cccc1OCc1ccccc1
- inhibition (INH) [5]: Not Active
- inhibition at 10 µM [6]: 79%
- cytotoxicity at 10 µM [1]: 8.7%
- inhibition at 5 µM [7]: 65.8%
- cytotoxicity at 10 µM [8]: 12.3%
- inhibition at 10 µM [9]: 95.8%
- inhibition at 10 µM [2]: 64.8%
